Pf Dd2 growth: P. falciparum Dd2 growth inhibition | activity change, % at 10 µM | SYBR Green, 72 h; stronger effect = lower value | AID 1159554 | hit rate 2.3% among 94,000; in the data active means activity change below about -80%; inconclusive means no clear call, values can overlap the other calls
KDM4C inh: inhibitors of human demethylase GASC-1 KDM4C; Q9H3R0; GST-KDM4C 2-372, H3K9me3 peptide, LANCE TR-FRET; inhibition, % at 12.5 µM; hit rate 0.15% among 96,000;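 active means mean replicate inhibition above about 25%, with at least 55% of replicates also reaching it, limit read from the data, passing the limit was not always enough; inconclusive means only one of those two conditions met; inactive means neither condition met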
Target sequence (Q9H3R0 2-372 limits assumed): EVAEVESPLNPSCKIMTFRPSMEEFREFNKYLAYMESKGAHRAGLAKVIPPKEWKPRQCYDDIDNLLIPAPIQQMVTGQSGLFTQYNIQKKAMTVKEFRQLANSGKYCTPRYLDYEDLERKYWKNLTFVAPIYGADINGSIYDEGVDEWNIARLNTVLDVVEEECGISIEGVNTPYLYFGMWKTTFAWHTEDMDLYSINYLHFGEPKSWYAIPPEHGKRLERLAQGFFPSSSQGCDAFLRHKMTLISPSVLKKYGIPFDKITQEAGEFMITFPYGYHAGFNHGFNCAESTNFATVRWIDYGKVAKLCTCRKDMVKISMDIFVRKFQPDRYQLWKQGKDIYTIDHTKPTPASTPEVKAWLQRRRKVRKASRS
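Test system: N-terminal GST-fused human GASC-1 (KDM4C) fragment, residues 2-372; quantity: GASC-1 enzyme at 10 nM final in reaction; dosing: single dose; schedule: 30 min demethylation and 1 h detection at room temperature; signal: LANCE TR-FRET, excitation 340 nm, emissions 618 and 671 nm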
IDH1 mut inh: blocks human IDH1 R132H reductase activity | hit rate 0.18% among 70,000 | inhibition, % at 10 µM | O75874 | AID 624101 | diaphorase/resazurin fluorescence, 60 min; in the data active means inhibition above about 34%; inconclusive means no clear call, values can overlap the other calls; inactive means below about 11%;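 further: 0% = DMSO and 100% = no enzyme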
Target sequence (O75874 whole entry R132H): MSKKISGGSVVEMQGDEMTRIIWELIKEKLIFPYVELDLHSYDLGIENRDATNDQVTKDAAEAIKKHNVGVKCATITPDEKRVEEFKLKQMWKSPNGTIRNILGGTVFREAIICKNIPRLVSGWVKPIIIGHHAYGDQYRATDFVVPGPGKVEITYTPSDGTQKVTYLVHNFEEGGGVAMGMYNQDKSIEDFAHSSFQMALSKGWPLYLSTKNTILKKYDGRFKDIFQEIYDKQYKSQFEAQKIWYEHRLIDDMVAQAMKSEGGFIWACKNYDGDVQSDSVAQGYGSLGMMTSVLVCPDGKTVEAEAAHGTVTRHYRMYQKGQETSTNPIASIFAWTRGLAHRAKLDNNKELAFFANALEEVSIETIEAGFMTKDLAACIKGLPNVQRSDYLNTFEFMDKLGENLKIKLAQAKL
T cruzi growth-1: inhibitors of T. cruzi proliferation. T. cruzi beta-gal in NIH3T3, GalScreen luminescence, 90 h. inhibition, % at 8.34 µM. hit rate 5.9% among 77,000;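 active means mean inhibition above about 93%, with at least 55% of replicates each passing it, limit read from the data, passing the limit was not always enough; inconclusive means only one of those two conditions holds; inactive means neither condition holds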
T cruzi growth-2: blocks T. cruzi growth in NIH3T3 host cells; shares compounds with T cruzi growth-1; T. cruzi beta-gal in NIH3T3, GalScreen luminescence, 90 h; inhibition, % at 8.35 µM; hit rate 72% among 5,600; AID 651739;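 active means mean replicate inhibition above about 95% and at least 55% of replicates individually reaching it, limit read from the data; inconclusive means only one of the two criteria is met; inactive means neither criterion is met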
T cruzi growth-3: blocks T. cruzi growth in NIH3T3 host cells; shares compounds with T cruzi growth-1; T. cruzi beta-gal in NIH3T3, GalScreen luminescence, 90 h; inhibition, % at 2.09 µM; hit rate 21% among 5,600;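 active means mean inhibition above about 95%, with at least 55% of replicates also reaching it, limit read from the data; inconclusive means meets just one of the two conditions; inactive means meets neither condition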;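 further: plate controls were neutral control median for no effect and positive control median for full effect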
NIH3T3 tox: cytotoxicity in mouse NIH/3T3 fibroblasts | shares compounds with T cruzi growth-1 | NIH/3T3 viability, CellTiter-Glo ATP luminescence, 90 h | cytotoxicity (signal decrease), % at 8.35 µM | hit rate 14% among 5,600;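 active means mean signal decrease across replicates above about 35% based on untreated-well scatter, with enough replicates individually passing, limit read from the data; inconclusive means no rule stated though some were filed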;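 further: 0% = median of neutral control wells and 100% = median of positive control wells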
NIH3T3 tox 2: kills mouse NIH/3T3 fibroblasts; NIH/3T3 viability, CellTiter-Glo ATP luminescence, 90 h; inhibition, % at 24.9 µM; shares compounds with T cruzi growth-1; hit rate 56% among 5,600; AID 651744;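 active means mean loss of cell viability signal at or above a set limit, and enough replicates individually reaching it; inconclusive means meets only the mean limit or only the replicate share; inactive means meets neither condition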;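 further: 0% = median of neutral control wells and 100% = median of positive control wells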
* marks the source's active call; other numbers are inactive results; ? = inconclusive; nt = no result shown; ! = a repeat was not active. Shown are actives, neighbours in structure and some others; about 5.8% of the full set was active somewhere.

SMILES	Pf Dd2 growth	KDM4C inh	IDH1 mut inh	T cruzi growth-1	T cruzi growth-2	T cruzi growth-3	NIH3T3 tox	NIH3T3 tox 2
C[C@@H](O)C#Cc1ccc([C@H]2[C@H]3CN(S(=O)(=O)Cc4ccccc4)CCCCN3[C@H]2CO)cc1	-8.8	0.4	nt	43.9	nt	nt	nt	nt
CN(C)c1ccc2c(c1)[C@@H]1C[C@H](CC(=O)N3CCc4ccccc4C3)O[C@H](CO)[C@@H]1O2	-74.3	23.8	-2.9	87.4	nt	nt	nt	nt
C[C@H](O)C#Cc1ccc2c(c1)O[C@@H](CN(C)Cc1ccc(-c3ccccc3)cc1)[C@H](C)CN([C@@H](C)CO)S2(=O)=O	-45.2	-2.6	-0.5	113.1*!	100.8*	99.0*	114.4*	107.7*
O=C(C[C@H]1CC[C@@H]2[C@H](COC[C@H](O)CN2Cc2ccc3c(c2)OCO3)O1)Nc1ccccc1	-2.2	1.6	nt	49.8	nt	nt	nt	nt
C[C@@H]1CCCCO[C@@H](CN(C)C(=O)Cc2ccccc2)[C@@H](C)CN([C@H](C)CO)C(=O)c2cc(NC(=O)Nc3cccc4ccccc34)ccc2O1	4.9	-2.0	nt	53.7	nt	nt	nt	nt
C[C@@H]1CCCCO[C@@H](CN(C)S(=O)(=O)c2cn(C)cn2)[C@@H](C)CN([C@@H](C)CO)C(=O)c2cc(NS(C)(=O)=O)ccc2O1	38.5	0.5	-2.0	102.1*	78.2	-11.0	-19.6	-31.1
COc1cc(OC)cc(-c2nnc(SCC(=O)Nc3ccccc3)o2)c1	nt	nt	0.3	nt	nt	nt	nt	nt
Cc1ccc(S(=O)(=O)Nc2ccc3c(c2)C(=O)N([C@H](C)CO)C[C@H](C)[C@H](CN(C)C(=O)Nc2ccc(C(F)(F)F)cc2)OCCCC[C@H](C)O3)cc1	-21.8	-0.1	nt	100.6*	100.6*	115.8*	-15.5	-0.8
Cc1noc(C)c1S(=O)(=O)Nc1ccc2c(c1)C(=O)N([C@@H](C)CO)C[C@@H](C)[C@@H](CN(C)Cc1ccc(C(F)(F)F)cc1)OCCCC[C@@H](C)O2	-17.7	-2.4	2.2	99.0*	93.9	111.7*	19.2	105.6*
O=S(=O)(Cc1ccccc1)N1CCCCN2[C@H](C1)[C@H](c1ccc(C#Cc3ccccc3)cc1)[C@@H]2CO	-0.1	-1.9	nt	104.1*	108.4*	?	26.4	106.6*
COc1ccc(S(=O)(=O)N(C)C[C@H]2OCCCC[C@H](C)Oc3ccc(NC(=O)c4ccccc4)cc3C(=O)N([C@H](C)CO)C[C@@H]2C)cc1	-71.3	0.0	-0.3	88.9	nt	nt	nt	nt
COc1ccc(NCc2ccc(C(=O)Nc3ccccc3[N+](=O)[O-])cc2)cc1OC	nt	nt	0.0	nt	nt	nt	nt	nt
C[C@@H]1CN([C@H](C)CO)C(=O)c2cc(NS(=O)(=O)c3ccc(Cl)cc3)ccc2O[C@@H](C)CCCCO[C@H]1CN(C)C(=O)Nc1ccc(C(F)(F)F)cc1	-68.1	3.4	4.6	86.4	nt	nt	nt	nt
Cc1ccc(-c2ccc3c(c2)O[C@H](CN(C)C(=O)C2CCCCC2)[C@H](C)CN([C@H](C)CO)S3(=O)=O)cc1	-29.1	-2.5	nt	121.0*	95.8*	?	29.1	104.9*
CCCNC(=O)N1CC[C@@H]2[C@H]1c1cc(-c3ccccc3)ccc1N(C)[C@H]2CO	-4.2	3.7	nt	?	108.1*	103.9*	8.4	11.5
C[C@H]1CN([C@@H](C)CO)S(=O)(=O)c2ccc(Br)cc2O[C@H]1CN(C)S(=O)(=O)c1ccc(F)cc1	-9.4	-4.0	-5.9	106.3*	105.7*	9.3	16.4	?
COc1ccccc1CNC(=O)C[C@@H]1C[C@@H]2c3cc(NC(=O)Nc4ccc(C(F)(F)F)cc4)ccc3O[C@@H]2[C@H](CO)O1	-23.7	-2.1	0.2	125.4*	111.4*	66.5	4.1	27.5
CN1c2ccc(-c3ccc(F)cc3)cc2[C@@H]2[C@@H](CCN2C(=O)Cc2cccnc2)[C@@H]1CO	-62.6	-0.1	nt	?	106.4*	62.3	-13.4	-6.3
COc1c(C)c2c(c(O)c1C/C=C(/C)CCC(=O)O)C(=O)OC2	nt	nt	-0.1	nt	nt	nt	nt	nt
COc1ccc(NC(=O)Nc2ccc3c(c2)[C@H]2C[C@@H](CC(=O)NCCc4ccccc4)O[C@@H](CO)[C@H]2O3)cc1	-36.7	-1.6	-0.4	156.6*	111.8*	97.7*	-9.7	-3.0
O=c1[nH]c2ccccc2n1CCCSc1nnc2c(n1)[nH]c1ccccc12	nt	nt	-0.8	nt	nt	nt	nt	nt
C[C@@H]1CCCCO[C@H](CN(C)C(=O)NC2CCCCC2)[C@@H](C)CN([C@H](C)CO)C(=O)c2cc(NC(=O)Nc3ccc(C(F)(F)F)cc3)ccc2O1	-6.4	-0.2	nt	92.5	nt	nt	nt	nt
CCCC#Cc1ccc2c(c1)O[C@H](CN(C)Cc1cncnc1)[C@@H](C)CN([C@@H](C)CO)S2(=O)=O	-39.7	38.9*	24.3	?	107.2*	100.6*	?	99.2*
C[C@@H]1CCCCO[C@@H](CN(C)S(=O)(=O)c2ccc(Cl)cc2)[C@H](C)CN([C@H](C)CO)C(=O)c2cc(NC(=O)Nc3ccc4c(c3)OCO4)ccc2O1	-71.7	-1.1	nt	105.6*	106.4*	112.5*	9.5	-5.8
C[C@@H]1CN([C@H](C)CO)C(=O)Cc2cc(NC(=O)C3CCCCC3)ccc2O[C@@H]1CN(C)Cc1ccc(C(=O)Nc2ccccc2N)cc1	-74.0	-2.1	nt	nt	nt	nt	nt	nt
SMILES	Pf Dd2 growth	KDM4C inh	IDH1 mut inh	T cruzi growth-1	T cruzi growth-2	T cruzi growth-3	NIH3T3 tox	NIH3T3 tox 2
C[C@H]1CN([C@@H](C)CO)S(=O)(=O)c2ccc(C#CCN(C)C)cc2O[C@H]1CN(C)Cc1ccc2c(c1)OCO2	-67.8	5.9	2.6	103.5*	101.0*	52.8	12.7	25.7*
N#Cc1ccc(-c2ccc3c(c2)[C@@H]2[C@@H](CCN2C(=O)C2CC2)[C@H](CO)N3)cc1	15.2	-1.0	nt	96.8*	105.9*	83.1	-2.5	14.9
COc1cccc(S(=O)(=O)N2CCCCN3[C@H](CO)[C@@H](c4ccc(C#CC5CC5)cc4)[C@H]3C2)c1	-26.9	-1.7	nt	104.1*	98.0*	86.3	45.2*	104.7*
O=[N+]([O-])c1ccccc1-c1ccc(-c2nn3c(-c4ccccc4)nnc3s2)o1	nt	nt	0.0	nt	nt	nt	nt	nt
O=C(Nc1ccc(F)cc1)N1CCCCN2[C@@H](CO)[C@H](c3ccc(C#Cc4ccccc4)cc3)[C@@H]2C1	?	-1.2	nt	123.0*	98.8*	110.7*	117.4*	104.8*
COC(=O)c1c(NC(=O)COc2ccc(Cl)c(C)c2)sc2c1CCC2	nt	nt	0.0	nt	nt	nt	nt	nt
O=C(C1CCCC1)N1CCCCN2[C@@H](CO)[C@@H](c3ccc(-c4ccncc4)cc3)[C@@H]2C1	11.6	nt	nt	48.6	nt	nt	nt	nt
CCC(=O)N1CCCCN2[C@@H](CO)[C@H](c3ccc(-c4cccnc4)cc3)[C@@H]2C1	36.2	-0.6	nt	100.1*	96.2*	68.2	13.5	29.0*
C[C@@H]1CN([C@@H](C)CO)C(=O)c2cc(NS(=O)(=O)c3ccc(Cl)cc3)ccc2O[C@@H](C)CCCCO[C@H]1CN(C)S(=O)(=O)c1ccc(Cl)cc1	-31.3	-0.6	0.4	110.6*	108.1*	78.7	22.3	-2.2
COc1ccc(C(=O)CSc2nc(C)[nH]c2[N+](=O)[O-])cc1Br	nt	nt	0.9	nt	nt	nt	nt	nt
